Results from ChEMBL document CHEMBL2429791, “Preparation of asymmetric urea derivatives that target prostate-specific membrane antigen for SPECT imaging” (J Med Chem, 2013).

Key:
Format in all cases: ADME, organism-based
Nucleic Acid [1] = test: Ratio of drug level in human PC3 cells xenografted in C.B.-17/Icr +/+ Jcl mouse to muscle of C.B.-17/Icr +/+ Jcl mouse xenografted with human LNCAP and PC3 cells at 25.9 MBq, iv after 2 mins; details: in vivo
How it was run: (§1)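 Mice (22–24 g) carried PC-3 (right shoulder) and LNCaP (left shoulder) tumors, raised by injecting 1–5 × 10⁶ cells in 1:1 PBS/Matrigel and used at about 5–10 mm diameter. [¹²⁵I]-tracer was given via the tail vein, n=4 per time point, and mice were decapitated at 2 min, 30 min, 1, 3 or 6 h. Tissues were weighed and γ-counted as %ID/g. Tumor/blood and tumor/muscle ratios were taken from %ID/g, mean ± SD.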

Blood [2] = test: Biodistribution in blood of C.B.-17/Icr scid/scid Jcl mouse xenografted with human LNCAP and PC3 cells at 25.9 MBq, iv after 2 mins; details: in vivo
Kidney = test: Biodistribution in kidney of C.B.-17/Icr […] Jcl mouse xenografted with human LNCAP and PC3 cells at 25.9 MBq, iv after 6 hrs; details: in vivo
How it was run: (§2)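 ¹²⁵I-labelled tracer given iv by tail vein to mice (22–24 g) bearing LNCaP (left shoulder) and PC-3 (right shoulder) xenografts of about 5–10 mm, grown from 1–5 × 10⁶ cells in 1:1 Matrigel. n=4 per time point; decapitated at 2 min, 30 min, 1, 3, 6 h. Tissues weighed and counted; uptake as %ID/g, mean ± SD.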

[3] = Ratio of drug level in human PC3 cells xenografted in C.B.-17/Icr +/+ Jcl mouse to blood of C.B.-17/Icr +/+ Jcl mouse xenografted with human LNCAP and PC3 cells at 25.9 MBq, iv after 6 hrs; details: PC3 tumour xenograft relative to blood; how it was run: as §1
Stomach = test: Biodistribution in stomach of C.B.-17/Icr +/+ Jcl mouse xenografted with human LNCAP and PC3 cells at 25.9 MBq, iv after 6 hrs; details: in vivo
How it was run: (§3)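 Radioiodinated (¹²⁵I) tracer given by tail-vein injection to mice bearing LNCaP (left shoulder) and PC-3 (right shoulder) xenografts, 22–24 g, grown to about 5–10 mm. Groups of n=4 were decapitated at 2 min, 30 min, 1 h, 3 h or 6 h. Tissues were weighed and counted, and uptake was expressed as %ID/g (mean ± SD).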

Thyroid gland [4] = test: Biodistribution in thyroid of C.B.-17/Icr +/+ Jcl mouse xenografted with human LNCAP and PC3 cells at 25.9 MBq, iv after 6 hrs; details: in vivo; how it was run: as §3
Nucleic Acid [5] = test: Ratio of drug level in human LNCAP cells to human PC3 cells xenografted in C.B.-17/Icr […] Jcl mouse at 25.9 MBq, iv after 3 hrs; details: in vivo
Heart [6] = test: Biodistribution in heart of C.B.-17/Icr +/+ Jcl mouse xenografted with human LNCAP and PC3 cells at 25.9 MBq, iv after 2 mins; details: in vivo; how it was run: as §2
Thyroid gland [7] = test: Biodistribution in thyroid of C.B.-17/Icr +/+ Jcl mouse xenografted with human LNCAP and PC3 cells at 25.9 MBq, iv after 30 mins; details: in vivo, 0.5 h; how it was run: as §3
Lung = test: Biodistribution in lung of C.B.-17/Icr +/+ Jcl mouse xenografted with human LNCAP and PC3 cells at 25.9 MBq, iv after 6 hrs; details: in vivo; how it was run: as §3
Blood [8] = test: Biodistribution in blood of C.B.-17/Icr scid/scid Jcl mouse xenografted with human LNCAP and PC3 cells at 25.9 MBq, iv after 30 mins; details: in vivo, 0.5 h
Heart [9] = test: Biodistribution in heart of C.B.-17/Icr +/+ Jcl mouse xenografted with human LNCAP and PC3 cells at 25.9 MBq, iv after 1 hr; details: in vivo; how it was run: as §2
PC-3 [10] = test: Biodistribution in PC3 cells in C.B.-17/Icr +/+ Jcl mouse xenografted with human LNCAP and PC3 cells at 25.9 MBq, iv after 2 mins; details: in vivo; how it was run: as §2
Intestine = test: Biodistribution in intestine of C.B.-17/Icr +/+ Jcl mouse xenografted with human LNCAP and PC3 cells at 25.9 MBq, iv after 3 hrs; details: in vivo; how it was run: as §2
Liver [11] = test: Biodistribution in liver of C.B.-17/Icr […] Jcl mouse xenografted with human LNCAP and PC3 cells at 25.9 MBq, iv after 6 hrs; details: in vivo; how it was run: as §2
Spleen = test: Biodistribution in spleen of C.B.-17/Icr scid/scid Jcl mouse xenografted with human LNCAP and PC3 cells at 25.9 MBq, iv after 30 mins in presence of 2-PMPA; details: in vivo, 0.5 h
How it was run: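 Blocking study: the ¹²⁵I tracer was coinjected via the tail vein with 2-PMPA (50 mg/kg) into LNCaP/PC-3 tumor-bearing mice, 22–24 g. Mice were decapitated 30 min after injection. Tissues were weighed and counted, giving %ID/g.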

Nucleic Acid [12] = test: Ratio of drug level in human LNCAP cells xenografted in C.B.-17/Icr +/+ Jcl mouse to muscle of C.B.-17/Icr +/+ Jcl mouse xenografted with human LNCAP and PC3 cells at 25.9 MBq, iv after 3 hrs; details: in vivo
How it was run: (§4)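 Tumor-to-blood and tumor-to-muscle ratios were calculated from %ID/g values in ¹²⁵I-tracer biodistribution in LNCaP/PC-3 xenografted mice. Tail-vein dosing, n=4 per time point, sacrifice at 2 min, 30 min, 1, 3 or 6 h.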

Liver [13] = test: Biodistribution in liver of C.B.-17/Icr […] Jcl mouse xenografted with human LNCAP and PC3 cells at 25.9 MBq, iv after 1 hr; details: in vivo; how it was run: as §2
Nucleic Acid [14] = test: Ratio of drug level in human LNCAP cells xenografted in C.B.-17/Icr +/+ Jcl mouse to muscle of C.B.-17/Icr +/+ Jcl mouse xenografted with human LNCAP and PC3 cells at 25.9 MBq, iv after 2 mins; details: in vivo; how it was run: as §4
Blood [15] = test: Biodistribution in blood of C.B.-17/Icr +/+ Jcl mouse xenografted with human LNCAP and PC3 cells at 25.9 MBq, iv after 2 mins; details: in vivo; how it was run: as §2
Nucleic Acid [16] = test: Ratio of drug level in human LNCAP cells to human PC3 cells xenografted in C.B.-17/Icr […] Jcl mouse at 25.9 MBq, iv after 1 hr; details: in vivo
[17] = Ratio of drug level in human LNCAP cells xenografted in C.B.-17/Icr +/+ Jcl mouse to blood of C.B.-17/Icr +/+ Jcl mouse xenografted with human LNCAP and PC3 cells at 25.9 MBq, iv after 30 mins; details: LNCAP tumour xenograft relative to blood; how it was run: as §4
Muscle tissue = test: Biodistribution in muscle of C.B.-17/Icr +/+ Jcl mouse xenografted with human LNCAP and PC3 cells at 25.9 MBq, iv after 6 hrs; details: in vivo; how it was run: as §3
PC-3 [18] = test: Biodistribution in PC3 cells in C.B.-17/Icr +/+ Jcl mouse xenografted with human LNCAP and PC3 cells at 25.9 MBq, iv after 3 hrs; details: in vivo; how it was run: as §2
[19] = Ratio of drug level in human LNCAP cells xenografted in C.B.-17/Icr +/+ Jcl mouse to blood of C.B.-17/Icr +/+ Jcl mouse xenografted with human LNCAP and PC3 cells at 25.9 MBq, iv after 1 hr; details: LNCAP tumour xenograft relative to blood; how it was run: as §4

## O=C(O)CC[C@H](NC(=O)N[C@@H](CSC1CC(=O)N(CCCC[C@H](NC(=O)CNC(=O)c2cccc([125I])c2)C(=O)O)C1=O)C(=O)O)C(=O)O (stereo not given in full)
Nucleic Acid [1]
  Ratio: 1.9
Blood [2]
  Drug uptake: 8.9 % ID/g
Kidney
  Drug uptake: 97.1 % ID/g
[3]
  Kp at 6 h: 0.4
Stomach
  Drug uptake: 0.7 %ID
Thyroid gland [4]
  Drug uptake: 0.02 %ID
Nucleic Acid [5]
  Ratio: 33.9
Heart [6]
  Drug uptake: 5.4 % ID/g
Thyroid gland [7]
  Drug uptake: 0 %ID
Lung
  Drug uptake: 0.9 % ID/g
Blood [8]
  Drug uptake: 1.5 % ID/g
Heart [9]
  Drug uptake: 1.3 % ID/g
PC-3 [10]
  Drug uptake: 2.7 % ID/g
Intestine
  Drug uptake: 5.8 % ID/g
Liver [11]
  Drug uptake: 4.5 % ID/g
Spleen
  Drug uptake: Not Active
Nucleic Acid [12]
  Ratio: 49.4
Liver [13]
  Drug uptake: 13.9 % ID/g
Nucleic Acid [14]
  Ratio: 2.9
Blood [15]
  Drug uptake: 7.4 % ID/g
Nucleic Acid [16]
  Ratio: 9.6
[17]
  Kp at 0.5 h: 7.2
Muscle tissue
  Drug uptake: 0.1 % ID/g
PC-3 [18]
  Drug uptake: 0.3 % ID/g
[19]
  Kp at 1 h: 6.9
